Measurements published in ChEMBL document CHEMBL1158750, “Merosesquiterpenes from two sponges of the genus Dysidea” (2005).

Key:
Assay type in all cases: functional
Conditions in all cases: for CC50: read-out: LC50 (the source's name)
[1] = test system: A549; experiment: Cytotoxicity against human A549 cells by SRB assay
Outline: (§1)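 Human tumor cell line (A-549 lung carcinoma, HT-29 colon adenocarcinoma, MDA-MB-231 mammary gland adenocarcinoma) growth and viability measured by colorimetric sulforhodamine B (SRB) staining. Parameters derived were GI50 (50% growth inhibition), TGI (total growth inhibition) and LC50 (50% cell killing).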

[2] = test system: MDA-MB-231; experiment: Cytotoxicity against human MDA-MB-231 cells by SRB assay; outline: as §1
[3] = test system: HT-29; experiment: Cytotoxicity against human HT-29 cells by SRB assay; outline: as §1

| SMILES | GI50 [1] [µM] | GI50 [2] [µM] | TGI [1] [µM] | CC50 [1] [µM] | TGI [2] [µM] | CC50 [2] [µM] | GI50 [3] [µM] | TGI [3] [µM] | CC50 [3] [µM] |
| --- | --- | --- | --- | --- | --- | --- | --- | --- | --- |
| CC1(C)CCC[C@]2(C)[C@@H](Cc3cc(O)ccc3O)[C@](C)(O)CC[C@@H]12 | 17.4 | 27.7 |  |  |  |  |  |  |  |
| C=C1CCC[C@H]2[C@](C)(Cc3cc(OC(C)=O)ccc3O)[C@@H](C)CC[C@]12C | 25.5 | 21 |  |  |  |  |  |  |  |
| CC1=CC[C@H]2C(C)(C)CCC[C@]2(C)[C@H]1C[C@H]1C(=O)C=C[C@@H]1O [DYSIENONE] | 12.9 | 15.2 | 13.6 | 14.2 | 16.5 | 17.9 | 13.6 | 14.2 | 15.2 |
| CC(=O)Oc1ccc(O)c(C[C@H]2C(C)=CC[C@H]3C(C)(C)CCC[C@]23C)c1O | 10.5 | 10.5 | 11 | 11.8 | 11 | 11.8 | 11.3 | 12.6 | 14 |
